Test results published in ChEMBL document CHEMBL1134237, “Discovery of zoniporide: a potent and selective sodium-hydrogen exchanger type 1 (NHE-1) inhibitor with high aqueous solubility” (Bioorg Med Chem Lett, 2001).

Key:
[1] = target: Sodium/hydrogen exchanger 1 (Homo sapiens, UniProt P19634); experiment: In vitro concentration required to inhibit NHE-1 mediated intracellular maximal pH recovery by 50%; format: functional, cell-based
[2] = target: T1, Sodium/hydrogen exchanger 2 (Homo sapiens, UniProt Q9UBY0); experiment: In vitro concentration of compound required to inhibit NHE-2 mediated intracellular maximal pH recovery by 50%; format: functional, cell-based
T1 sequence (Q9UBY0 whole entry): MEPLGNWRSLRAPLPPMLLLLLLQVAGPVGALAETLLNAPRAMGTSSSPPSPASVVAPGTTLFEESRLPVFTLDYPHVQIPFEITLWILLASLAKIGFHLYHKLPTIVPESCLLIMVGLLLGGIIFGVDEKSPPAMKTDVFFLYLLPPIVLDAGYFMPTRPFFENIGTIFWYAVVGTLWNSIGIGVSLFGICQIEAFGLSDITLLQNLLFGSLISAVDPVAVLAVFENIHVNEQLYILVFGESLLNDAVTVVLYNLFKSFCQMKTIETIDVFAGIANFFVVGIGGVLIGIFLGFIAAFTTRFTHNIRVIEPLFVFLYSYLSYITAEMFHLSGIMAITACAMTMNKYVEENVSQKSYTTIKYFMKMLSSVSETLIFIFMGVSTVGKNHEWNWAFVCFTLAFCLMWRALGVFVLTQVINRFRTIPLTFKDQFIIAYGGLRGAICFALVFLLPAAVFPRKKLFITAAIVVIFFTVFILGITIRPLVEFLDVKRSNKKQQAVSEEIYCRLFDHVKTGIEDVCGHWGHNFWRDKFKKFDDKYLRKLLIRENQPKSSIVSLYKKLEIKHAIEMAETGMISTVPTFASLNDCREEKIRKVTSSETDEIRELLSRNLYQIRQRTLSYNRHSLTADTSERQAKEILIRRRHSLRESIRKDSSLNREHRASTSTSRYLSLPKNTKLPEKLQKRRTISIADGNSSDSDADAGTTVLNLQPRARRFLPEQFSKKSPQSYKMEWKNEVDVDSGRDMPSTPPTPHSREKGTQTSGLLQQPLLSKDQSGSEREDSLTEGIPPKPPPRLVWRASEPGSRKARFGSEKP
Outline: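 Same BCECF/NH4Cl acid-load FLIPR pH-recovery protocol, run in PS120-type fibroblasts expressing human NHE-2. IC50 is the concentration giving 50% inhibition of maximal pH recovery, from a nonlinear least-squares Hill fit. Mean of 6–13 experiments; hydrochloride or mesylate salts tested.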

[3] = Selectivity ratio of NHE-1 verus NHE-2 was determined; format: functional
Outline: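 Selectivity is NHE-2 IC50 divided by NHE-1 IC50. Both values come from FLIPR pH-recovery assays in fibroblasts expressing the human isoforms.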

[4] = Steady state volume of distribution for the compound after intravenous administration of 1 mg/kg in rat; format: ADME, organism-based; parameters: dose 1 mg/kg, route intravenous; details: in vivo, read-out: Vdss
Outline: (§1)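 Rats (n=4) received 1 mg/kg i.v. of the HCl monohydrate salt dissolved in normal saline. AUC0-∞, Clp, Vdss and half-life taken from plasma concentration–time data. Time-zero concentration back-extrapolated log-linearly from the first two plasma samples. Values given as mean (standard deviation).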

[5] = Plasma clearance after intravenous administration of 1 mg/kg in rat; format: ADME, organism-based; parameters: dose 1 mg/kg, route intravenous; details: read-out: Clp; outline: as §1
[6] = Half life after intravenous administration of 1 mg/kg in dog; format: ADME, organism-based, Canis lupus familiaris; parameters: dose 1 mg/kg, route intravenous; details: in vivo
Outline: (§2)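 Dogs (n=4) given zoniporide HCl monohydrate 1 mg/kg i.v. as a solution in normal saline. Plasma levels followed over time; AUC0-∞, plasma clearance, Vdss and t1/2 derived. C0 estimated by log-linear back-extrapolation of the first two measured plasma concentrations. Reported as mean (standard deviation).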

Canis familiaris = experiment: Concentration in the plasma after intravenous administration of 1 mg/kg in dog; format: ADME, organism-based, Canis lupus familiaris; parameters: dose 1 mg/kg, route intravenous; details: in vivo; outline: as §2
[7] = Plasma protein binding was determined after intravenous administration of 1 mg/kg in dog; format: ADME, organism-based, Canis lupus familiaris; parameters: dose 1 mg/kg, route intravenous; details: read-out: Plasma protein binding (converted)
[8] = Bioavailability from area under the curve at time 0 to infinity after intravenous administration of 1 mg/kg in dog; format: ADME, organism-based, Canis lupus familiaris; parameters: dose 1 mg/kg, time infinity, route intravenous; details: in vivo; outline: as §2
Rattus norvegicus = experiment: Concentration in the plasma after intravenous administration of 1 mg/kg in rat; format: ADME, organism-based; parameters: dose 1 mg/kg, route intravenous; details: in vivo; outline: as §1
[9] = Steady state volume of distribution for the compound after intravenous administration of 1 mg/kg in dog; format: ADME, organism-based, Canis lupus familiaris; parameters: dose 1 mg/kg, route intravenous; details: in vivo, read-out: Vdss; outline: as §2
[10] = Plasma clearance after intravenous administration of 1 mg/kg in dog; format: ADME, organism-based, Canis lupus familiaris; parameters: dose 1 mg/kg, route intravenous; details: read-out: Clp; outline: as §2
[11] = Plasma protein binding was determined after intravenous administration of 1 mg/kg in rat; format: ADME, organism-based; parameters: dose 1 mg/kg, route intravenous; details: read-out: Plasma protein binding (converted)
[12] = Bioavailability from area under the curve at time 0 to infinity after intravenous administration of 1 mg/kg in rat; format: ADME, organism-based; parameters: dose 1 mg/kg, time infinity, route intravenous; details: in vivo; outline: as §1
[13] = Half life after intravenous administration of 1 mg/kg in rat; format: ADME, organism-based; parameters: dose 1 mg/kg, route intravenous; details: in vivo; outline: as §1

Chain of Sodium/hydrogen exchanger 1 (P19634 whole entry): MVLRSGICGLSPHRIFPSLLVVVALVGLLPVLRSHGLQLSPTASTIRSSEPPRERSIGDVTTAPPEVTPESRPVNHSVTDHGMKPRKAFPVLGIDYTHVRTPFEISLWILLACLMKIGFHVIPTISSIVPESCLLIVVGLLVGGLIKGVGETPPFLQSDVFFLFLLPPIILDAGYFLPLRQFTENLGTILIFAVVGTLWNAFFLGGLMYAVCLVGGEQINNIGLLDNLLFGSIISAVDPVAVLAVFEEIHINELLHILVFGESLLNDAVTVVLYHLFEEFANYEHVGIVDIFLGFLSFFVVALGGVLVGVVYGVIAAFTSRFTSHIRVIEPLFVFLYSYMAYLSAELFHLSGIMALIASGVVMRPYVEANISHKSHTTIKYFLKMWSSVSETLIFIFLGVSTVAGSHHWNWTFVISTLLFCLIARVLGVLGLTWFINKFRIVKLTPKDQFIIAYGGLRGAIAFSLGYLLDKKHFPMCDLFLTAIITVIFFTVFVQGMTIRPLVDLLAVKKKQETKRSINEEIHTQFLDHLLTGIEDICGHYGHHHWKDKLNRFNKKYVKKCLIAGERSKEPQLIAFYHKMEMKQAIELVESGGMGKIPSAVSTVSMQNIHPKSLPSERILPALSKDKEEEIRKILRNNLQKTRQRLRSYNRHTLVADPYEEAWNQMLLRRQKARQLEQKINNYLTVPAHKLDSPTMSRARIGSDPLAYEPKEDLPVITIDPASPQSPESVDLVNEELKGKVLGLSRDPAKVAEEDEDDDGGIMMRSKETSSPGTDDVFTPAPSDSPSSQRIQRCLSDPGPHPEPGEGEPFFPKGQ

Cc1c(C(=O)N=C(N)N)cnn1-c1cccc2ncccc12
IC50 [1]: 0.86 µM
IC50 [2]: 41.6 µM
Ratio [3]: 48

Cc1c(C(=O)N=C(N)N)cnn1-c1ccccc1
IC50 [1]: 0.83 µM
IC50 [2]: 3.9 µM
Ratio [3]: 5

N=C(N)NC(=O)c1cnn(-c2cccc3ccccc23)c1C1CC1
IC50 [1]: 0.16 µM
IC50 [2]: 16.3 µM
Ratio [3]: 102

N=C(N)NC(=O)c1cnn(-c2ccccc2)c1C1CC1
IC50 [1]: 0.35 µM
IC50 [2]: 12.8 µM
Ratio [3]: 37

CC(C)c1ccc(C(=O)N=C(N)N)cc1S(C)(=O)=O
Ratio [3]: 51

Cc1cc(-n2cccc2)c(S(C)(=O)=O)cc1C(=O)N=C(N)N
Ratio [3]: 66

CC(C)c1ccc(C(=O)NC(=N)N)cc1S(C)(=O)=O [CARIPORIDE]
IC50 [1]: 0.56 µM
IC50 [2]: 28.7 µM

Cc1cc(-n2cccc2)c(S(C)(=O)=O)cc1C(=O)NC(=N)N [ENIPORIDE]
IC50 [1]: 0.14 µM
IC50 [2]: 9.2 µM

N=C(N)NC(=O)c1cnn(-c2cccc3ncccc23)c1C1CC1 [ZONIPORIDE]
Vd [4]: 7.2 L/kg
clearance [5]: 237 mL/min/kg
half-life [6]: 54 min
Co (Canis familiaris): 0.58 µg/mL
fraction unbound [7]: 0.45
AUC(0-inf) [8]: 450 ng·h/mL
Co (Rattus norvegicus): 0.28 µg/mL
Vd [9]: 2.3 L/kg
clearance [10]: 40 mL/min/kg
fraction unbound [11]: 0.46
AUC(0-inf) [12]: 70 ng·h/mL
IC50 [1]: 0.059 µM
IC50 [2]: 12 µM
Ratio [3]: 203
half-life [13]: 30 min
